An excerpt weighted towards active compounds, which were near 4% of everything screened.
bCat nuc transl: modulators of beta-catenin nuclear translocation; HeLa beta-catenin nuclear translocation, immunofluorescence imaging; nuclear translocation activity, % at 5 µM; 190,000 tested, 0.3% active; AID 1665;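 active = nuclear translocation activity above 50% at 5 µM, with a well cell count of 50 or more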;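 note: per-cell ratio of nuclear to cytoplasmic median beta-catenin stain intensity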
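Test system: human HeLa cells, native beta-catenin. Compound dosing: 5 µM primary single dose, 0.1% DMSO, 0.02–20 µM confirmation series. Incubation: compound exposure 24 h at 37°C. Detection: beta-catenin immunostaining with DAPI counterstain, 20x imaging, 6 fields/well. Read-out basis: Nuclear/cytoplasmic beta-catenin signal ratio, % activation.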
WT yeast gro inh: growth inhibition of WT yeast, mitochondrial fusion screen; mitochondrial fusion phenotypic screen, WT strain; inhibition, % at 10 µM; 190,000 tested, 2.1% active; AID 1362; in the data active = inhibition above about 58%; tested in S. cerevisiae
Cl transport mod: modulates chloride dependent transport by human KCC2 | Q9H2X9 | KCC2 cells, thallium flux FluoZin-2 fluorescence | B-score of Tl+ flux slope (higher = more flux/activation; lower = inhibition) at 10 µM | 190,000 tested, 2.2% active | AID 1456;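 active = thallium flux slope and its plate-corrected score both differing from the plate sample mean at a set confidence after two filtering rounds, in either direction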;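 note: slope of fluorescence scaled to starting intensity during 10 to 20 s after thallium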
Target sequence (Q9H2X9 whole entry, looked up): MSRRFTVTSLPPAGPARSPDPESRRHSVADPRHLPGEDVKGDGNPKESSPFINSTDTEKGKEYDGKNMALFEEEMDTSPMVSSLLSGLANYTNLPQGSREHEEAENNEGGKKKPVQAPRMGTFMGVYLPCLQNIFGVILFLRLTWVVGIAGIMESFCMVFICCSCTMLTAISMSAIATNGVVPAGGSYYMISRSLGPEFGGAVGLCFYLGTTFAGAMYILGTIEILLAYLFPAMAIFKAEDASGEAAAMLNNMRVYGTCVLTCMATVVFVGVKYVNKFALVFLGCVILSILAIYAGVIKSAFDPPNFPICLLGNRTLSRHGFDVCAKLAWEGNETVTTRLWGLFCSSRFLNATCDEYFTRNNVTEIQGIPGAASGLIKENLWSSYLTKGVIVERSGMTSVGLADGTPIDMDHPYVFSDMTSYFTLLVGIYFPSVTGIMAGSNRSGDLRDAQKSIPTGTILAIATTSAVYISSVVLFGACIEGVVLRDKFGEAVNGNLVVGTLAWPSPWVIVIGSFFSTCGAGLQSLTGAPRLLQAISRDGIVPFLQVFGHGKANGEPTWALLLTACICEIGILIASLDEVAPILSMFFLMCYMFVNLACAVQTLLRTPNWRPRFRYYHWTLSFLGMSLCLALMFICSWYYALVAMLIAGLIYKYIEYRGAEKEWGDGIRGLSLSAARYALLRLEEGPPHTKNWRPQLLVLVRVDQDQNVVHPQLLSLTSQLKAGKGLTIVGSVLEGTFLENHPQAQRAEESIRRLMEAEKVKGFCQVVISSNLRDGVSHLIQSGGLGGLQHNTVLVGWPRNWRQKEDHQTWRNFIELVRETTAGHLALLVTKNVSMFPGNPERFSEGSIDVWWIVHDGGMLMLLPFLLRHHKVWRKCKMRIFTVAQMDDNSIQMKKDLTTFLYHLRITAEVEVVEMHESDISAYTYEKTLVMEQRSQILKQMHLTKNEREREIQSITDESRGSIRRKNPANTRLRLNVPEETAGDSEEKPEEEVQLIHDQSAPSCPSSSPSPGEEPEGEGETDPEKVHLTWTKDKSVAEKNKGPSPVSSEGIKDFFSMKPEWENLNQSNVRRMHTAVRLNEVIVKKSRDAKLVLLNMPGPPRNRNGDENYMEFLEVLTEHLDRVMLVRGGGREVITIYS
Pf gamet viab: kills late stage P. falciparum gametocytes. P. falciparum stage V gametocytes, ATP luminescence, 24 h. inhibition, % at 10.9 µM. 150,000 tested, 0.065% active. AID 743093;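 active = inhibition above the mean plus 3 SD of compounds within the control limits, set per campaign, cut at about 38% in these data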
MT stabilizer: microtubule stabilization, imaging screen; AID 2205; 200,000 tested, 0.83% active; % tubulin-high responders, % at 10 µM; HeLa tubulin immunostaining HCS, 24 h; share of cells brighter than vehicle mean+2SD;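 active = plate Z-score above 3 for both tubulin-high and condensed-nucleus cell shares, with cell loss under 80%, at 10 µM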;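 note: anti alpha tubulin signal scored within the nucleus-defined area of each cell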
Numbers stand for hits; . = inactive; / = no result shown.

SMILES	bCat nuc transl	WT yeast gro inh	Cl transport mod	Pf gamet viab	MT stabilizer
Cc1ccc2[nH]c(C)cc(=S)c2c1	.	.	.	.	23
O=C(/C=C/c1ccccc1)NC(NC(=S)Nc1cc(Cl)ccc1Cl)C(Cl)(Cl)Cl (stereo not given)	.	.	/	.	.
Nc1ccc(N2CCCCC2)cc1N1CCCCC1	.	72	.	.	.
COc1ccccc1N1CCN(C(=O)c2ccc3[nH]c4c(c3c2)CC(C)CC4)CC1 (stereo not given)	.	72.3	.	.	.
Cc1cccc(NC(=S)N(Cc2ccco2)C(C)c2cccs2)c1 (stereo not given)	.	72	.	.	.
O=C1N=C(N2CCN(c3cccc4ccccc34)CC2)S/C1=C/c1cccs1	.	.	/	.	.
C=C1C(=O)[C@@]23[C@H](O)C[C@@H]4C(C)(C)CC[C@H](O)[C@@]4(C)[C@@H]2CC[C@@H]1[C@H]3O	/	.	.	/	25.5
CCOc1ccccc1C(=O)Nc1cccc2cccnc12	/	/	/	.	/
O=C(/C=N/O)NCCN1CCCCC1	.	59	/	.	.
CC(c1ccco1)N(C(=O)c1ccccc1NS(=O)(=O)c1cc([N+](=O)[O-])ccc1Cl)c1ccccn1 (stereo not given)	/	.	5.4	.	.
CCCC1CCC(c2ccc(C(N)=O)cc2)CC1 (stereo not given)	.	.	.	/	.
CCOC(=O)c1sc2ncnc(Nc3cccc(C(=O)O)c3)c2c1C	/	/	/	.	/
OCCN1CCN(CC(O)COc2ccc(C34CC5CC(CC(C5)C3)C4)cc2)CC1 (stereo not given)	.	.	.	.	.
CN(C)S(=O)(=O)c1cccc(NC(=S)Nc2ccc(Cl)cc2Cl)c1	.	.	5.45	.	.
c1ccc2c(c1)ncn2CCCOc1ccc2c(c1)CCC2	/	65.3	/	.	.
CCN(Cc1ccccc1)C(=O)CSc1nc(C)cc(=O)[nH]1	.	.	.	.	.
CC1C/C(=N\NC(=O)c2ccc(NS(=O)(=O)c3ccc(Br)cc3)cc2)CC(C)(C)C1 (stereo not given)	.	.	.	.	.
CCOc1ccc(C2c3cc(OC)c(OC)cc3CC(=O)N2c2ccc(OC)cc2)cc1 (stereo not given)	.	.	/	.	42
COC(=O)c1cc(S(=O)(=O)NCc2ccc(S(N)(=O)=O)cc2)oc1C	.	/	.	.	/
Cc1ccccc1C(=O)NNC(=S)Nc1cccc(C(F)(F)F)c1	.	.	.	.	.
O=C(/C=C/c1ccc(Br)o1)NC(c1ccccc1)c1ccccc1	.	63	.	.	.
CCCCCNC1=CC(=O)CC(c2ccccc2)C1 (stereo not given)	/	.	.	.	47
CN1/C(=C\C(=O)COC(=O)c2ccc([N+](=O)[O-])o2)C(C)(C)c2ccccc21	.	94.4	.	.	.
CN(c1ccccc1)S(=O)(=O)c1ccc(Cl)c(C(=O)Nc2ccc(-c3nc4ccccc4[nH]3)cc2)c1	.	.	.	.	17
COCCNC(=S)N/N=C(\C)c1ccc(OC)cc1	.	.	.	/	.
SMILES	bCat nuc transl	WT yeast gro inh	Cl transport mod	Pf gamet viab	MT stabilizer
Cc1ccccc1OCc1nnc(SCC(=O)Nc2ccc(N3CCOCC3)c(Cl)c2)n1C	/	.	.	.	.
Cc1nc2ccccc2c(=O)n1/N=C/c1ccccn1	.	.	.	/	.
COc1ccccc1NC(=O)Cn1nc(-c2ccncc2)nc1SCC(=O)NC1CCCC1	.	.	.	.	11
C=C(C)c1cccc(C(C)(C)NC(=O)Nc2ccc(Cl)cn2)c1	.	74	.	.	.
COc1cc(CC(=O)OCC(=O)NCC(C)C)cc(OC)c1OC	.	.	.	.	.
Cc1ccc(NC(=S)N(CCCN2CCCC2)Cc2cccn2Cc2ccc(Cl)cc2)cc1Cl	.	77.4	.	.	.
CCOC(=O)c1c(NC(=O)c2ccccc2N(C)S(=O)(=O)c2ccccc2)sc2c1CCCC2	60.5	.	.	.	12.6
CCc1cccc(OCCCCNCCCOC)c1	.	.	.	.	.
O=c1cc[nH]c2c1ccc1cccnc12	/	/	/	.	/
COc1ccc(NC(=O)C(NC(=O)c2ccc(C)cc2)c2ccccc2)cc1 (stereo not given)	/	/	/	.	/
Cc1cc(Cl)ccc1OCC(=O)NCCCCc1ccccc1	.	63	.	.	.
CC(C)Oc1ccccc1C1CC(=O)Nc2cc3c(cc21)OCO3 (stereo not given)	.	.	/	.	20.6
CN(C)C(=S)Nn1c(-c2ccccc2)nc2ccccc2c1=O	.	.	.	.	.
O=C(Nc1ccccc1Cc1ccccc1)c1ccccc1NS(=O)(=O)c1ccc(Cl)s1	.	76.0	-3.54	.	.
Cc1ccc(Oc2nc(CN3CCOCC3)nc3sc4c(c23)CCC(C)C4)cc1 (stereo not given)	.	63	.	.	.
N#C/C(=C/c1cn(-c2ccccc2)nc1-c1cccc(OCc2ccccc2)c1)C(=O)NCCCn1ccnc1	.	.	.	.	.
c1ccc(-c2ccc(-c3nc(-c4ccccn4)no3)cc2)cc1	.	78	/	/	.
O=[N+]([O-])c1ccc(Nc2ccccc2F)nc1	.	.	.	.	.
CCOC(=O)C1=C(C)Nc2sc(C(=O)c3ccc(C)cc3)c(N)c2C1c1ccc(C(=O)OC)cc1 (stereo not given)	.	.	.	.	.
CCOC(=O)c1cc2c(nc1NC(=S)Nc1ccccc1)CC(C)(C)OC2	.	.	.	.	.
CCOCc1c(C(=O)NC2=Nc3ccccc3NC(CC)=C2C(=O)OCC)oc2ccccc12	.	.	.	.	20
CC(C)c1ccc(/C=N/NC(=O)c2cccc(Cl)c2)cc1	/	.	.	.	22.7
COc1ccc(C2CC(=O)c3cnc(Nc4cc(C)cc(C)c4)nc3C2)cc1 (stereo not given)	.	69	.	.	.
S=C(NCCNCc1ccccc1)NC1CCCCC1	.	62	.	/	.
O=C(OCn1ncc(Br)c(Br)c1=O)c1ccc(F)cc1	.	87	-4.7	/	.
SMILES	bCat nuc transl	WT yeast gro inh	Cl transport mod	Pf gamet viab	MT stabilizer
Clc1ccc(Cn2ncc3c(NCc4ccco4)ncnc32)c(Cl)c1	/	.	.	.	46
C/C=C/C(=O)N1c2ccc(C)cc2C(C)=CC1(C)C	.	/	.	.	/
O=[N+]([O-])c1ccc(-c2cn(-c3ccccc3)c(=S)[nH]2)cc1	.	.	.	.	.
CCNC(=S)N/N=C(\C)c1cccc(OC)c1	.	.	.	.	.
CCOC(=O)/C=c1\s/c(=C\c2ccccc2C)c(=O)n1CC(=O)NCc1ccc2c(c1)OCO2	.	.	.	.	22
Cn1cc(C(CO)Cc2ccccc2)c2ccccc21 (stereo not given)	/	/	/	.	/
CCOc1ccc(-c2nnn(CC(=O)NCc3ccco3)n2)cc1OCC	.	.	.	/	.
COc1ccc(O)c(C(=O)c2cnc3nc4ccccc4n3c2)c1	76	.	.	.	28
C=CCc1c(O)c(CC)cc2c(C)cc(=O)oc12	.	/	.	.	/
Cc1cccn2cc(CCNC(=O)Cc3cccs3)nc12	.	/	.	.	/
Cc1nn(Cc2ccc(F)cc2)c(C)c1NC(=O)CCCn1nc([N+](=O)[O-])cc1C	.	.	.	.	.
Cc1cc(C)n(-c2nnc(NC34CC5CC(CC(C5)C3)C4)nn2)n1	/	.	.	/	.
COc1ccccc1NC(=O)c1cc(C(=O)Nc2ccccc2OC)n(C)n1	/	/	/	.	/

Compound activity (PubChem BioAssay)
